Measurements: ChEMBL document CHEMBL3792333, “The discovery of indole derivatives as novel hepatitis C virus inhibitors” (Eur J Med Chem, 2016)
The source made the active and inactive calls. The rule behind the calls is not given here.

Legend:
[1] = system: Hepatitis C virus; assay: Antiviral activity against Hepatitis C virus JFH-1 infected in human Huh7.5.1 cells measured 48 hrs post infection by luciferase reporter gene assay; format: functional, organism-based, Hepacivirus hominis; conditions: JFH-1, Huh-7, 48 h
Procedure, shortened: (§1)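 Huh7.5.1 cells were seeded and grown 24 h at 37 °C, 5% CO₂. They were then treated with serially diluted compound and infected with Renilla luciferase-linked HCV(JFH-1) reporter virus. Luminescence was read at 48 hpi, and EC₅₀ and CC₅₀ were derived from it. SI is CC₅₀/EC₅₀. Results are the mean of three independent experiments with SD.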

[2] = Cytotoxicity against human Huh7.5.1 cells infected with Hepatitis C virus JFH-1 measured 48 hrs post infection by luciferase reporter gene assay; format: cell-based, Huh-7; procedure, shortened: as §1
[3] = Selectivity index, ratio of CC50 for human Huh7.5.1 cells infected with Hepatitis C virus JFH-1 to EC50 for Hepatitis C virus JFH-1 infected in human Huh7.5.1 cells; format: toxicity, cell-based, Huh-7; conditions: read-out: Ratio CC50/EC50; procedure, shortened: as §1
[4] = system: Hepatitis C virus; assay: Antiviral activity against Hepatitis C virus JFH-1 infected in human Huh7.5.1 cells assessed as inhibition of viral entry at 2 uM treated 2 to 6 hrs prior infection incubated for 24 hrs by luciferase reporter gene assay; format: functional, organism-based; conditions: Hepacivirus hominis, Huh-7
Procedure, shortened: (§2)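 Huh7.5.1 cells were seeded at 3×10⁴/well in 10% FBS-DMEM and grown overnight at 37 °C, 5% CO₂. Compound was added with 100 TCID₅₀ of HCV(JFH-1) Renilla luciferase reporter virus (0 h), or at -6 to 10 hpi. Cells were incubated 24 h at 37 °C, and luciferase activity was compared with 0.5% DMSO mock cultures.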

[5] = system: Hepatitis C virus; assay: Antiviral activity against Hepatitis C virus JFH-1 infected in human Huh7.5.1 cells assessed as inhibition of viral RNA replication at 2 uM treated 2 to 10 hrs post infection incubated for 24 hrs by luciferase reporter gene assay; format: functional, organism-based; conditions: Hepacivirus hominis, Huh-7; procedure, shortened: as §2
[6] = system: Hepatitis C virus; assay: Antiviral activity against Hepatitis C virus JFH-1 infected in human Huh7.5.1 cells assessed as inhibition of viral entry at 2 uM treated 1 hr post infection incubated for 24 hrs by luciferase reporter gene assay; format: functional, organism-based; conditions: Hepacivirus hominis, Huh-7; procedure, shortened: as §2
[7] = system: Hepatitis C virus; assay: Antiviral activity against Hepatitis C virus JFH-1 infected in human Huh7.5.1 cells assessed as inhibition of viral entry at 2 uM treated immediately after viral infection incubated for 24 hrs by luciferase reporter gene assay; format: functional, organism-based; conditions: Hepacivirus hominis, Huh-7; procedure, shortened: as §2
[8] = system: Hepatitis C virus; assay: Antiviral activity against Hepatitis C virus JFH-1 infected in human Huh7.5.1 cells assessed as inhibition of viral entry at 5 uM treated 2 to 6 hrs prior infection incubated for 24 hrs by luciferase reporter gene assay; format: functional, organism-based; conditions: Hepacivirus hominis, Huh-7; procedure, shortened: as §2
[9] = system: Hepatitis C virus; assay: Antiviral activity against Hepatitis C virus JFH-1 infected in human Huh7.5.1 cells assessed as inhibition of viral RNA replication at 5 uM treated 2 to 10 hrs post infection incubated for 24 hrs by luciferase reporter gene assay; format: functional, organism-based; conditions: Hepacivirus hominis, Huh-7; procedure, shortened: as §2
[10] = system: Hepatitis C virus; assay: Antiviral activity against Hepatitis C virus JFH-1 infected in human Huh7.5.1 cells assessed as inhibition of viral entry at 5 uM treated immediately after viral infection incubated for 24 hrs by luciferase reporter gene assay; format: functional, organism-based; conditions: Hepacivirus hominis, Huh-7; procedure, shortened: as §2
[11] = system: Hepatitis C virus; assay: Antiviral activity against Hepatitis C virus JFH-1 infected in human Huh7.5.1 cells assessed as inhibition of viral entry at 5 uM treated 1 hr post infection incubated for 24 hrs by luciferase reporter gene assay; format: functional, organism-based; conditions: Hepacivirus hominis, Huh-7; procedure, shortened: as §2

| Compound | EC50 [1] [µM] | CC50 at 48 h [2] [µM] | selectivity ratio [3] | also measured |
| --- | --- | --- | --- | --- |
| CC1=NN(c2ccccc2F)C(=O)/C1=C/c1cn(CC2CO2)c2ccccc12 (centres undefined) | 5.11 | 30.4 | 5.95 | – |
| CC1=NN(C)C(=O)/C1=C/c1cn(CC2CO2)c2ccccc12 (centres undefined) | > 50 | > 50 | – | – |
| CC1=NN(c2ccc(C)cc2)C(=O)/C1=C/c1cn(CC2CO2)c2ccccc12 (centres undefined) | 3.06 | 13.2 | 4.24 | – |
| COc1ccc(N2N=C(C)/C(=C\c3cn(CC4CO4)c4ccccc34)C2=O)cc1 (centres undefined) | 2.06 | 11.9 | 5.76 | – |
| CC1=NN(c2ccc(C)cc2)C(=O)/C1=C/c1cn(CC(O)CNCCCN2CCOCC2)c2ccccc12 (racemic) | 1.83 | 36.2 | 19.8 | – |
| CC1=NN(c2ccc(Cl)cc2)C(=O)/C1=C/c1cn(CC2CO2)c2ccccc12 (centres undefined) | 6.82 | 35.3 | 5.17 | – |
| CC1=NN(c2ccccc2)C(=O)/C1=C/c1cn(CC(O)CNCCCN2CCOCC2)c2ccccc12 (racemic) | 2.04 | 35.8 | 17.6 | – |
| CC1=NN(c2ccccc2)C(=O)/C1=C/c1cn(CC(O)CNCc2ccccc2)c2ccccc12 (racemic) | > 50 | > 50 | – | – |
| CC1=NN(c2ccccc2)C(=O)/C1=C/c1cn(C)c2ccccc12 | 21.2 | > 50 | > 2.36 | – |
| CC1=NN(c2cccc(F)c2)C(=O)/C1=C/c1cn(CC2CO2)c2ccccc12 (centres undefined) | 2.65 | 25.6 | 9.67 | – |
| COc1ccc(N2N=C(C)/C(=C\c3cn(CC(O)CNCCCN4CCOCC4)c4ccccc34)C2=O)cc1 (racemic) | 2.05 | 15.4 | 7.53 | – |
| CC1=NN(c2ccc(Cl)cc2)C(=O)/C1=C/c1cn(CC(O)CNCCCN2CCOCC2)c2ccccc12 (racemic) | 3.42 | 17.5 | 5.12 | – |
| CC1=NN(c2cccc(F)c2)C(=O)/C1=C/c1cn(C[C@@H](O)CNCCCN2CCOCC2)c2ccccc12 | 5.87 | 23.3 | 3.97 | – |
| CC1=NN(c2ccccc2)C(=O)/C1=C/c1cn(CC2CO2)c2ccccc12 (centres undefined) | 5.78 | 46.3 | 8.02 | inhibition [8]: Active; inhibition [9]: inactive; inhibition [10]: Active; inhibition [11]: Active |
| CC1=NN(c2cccc(F)c2)C(=O)/C1=C/c1cn(CC(O)CNCCCN2CCOCC2)c2ccccc12 (racemic) | 0.92 | 21.5 | 23.3 | – |
| CC1=NN(c2ccc(F)cc2)C(=O)/C1=C/c1cn(C[C@H](O)CNCCCN2CCOCC2)c2ccccc12 | 0.72 | > 50 | > 69.4 | – |
| CC1=NN(c2ccccc2)C(=O)/C1=C/c1cn(CC(O)CNCCCCN2CCOCC2)c2ccccc12 (racemic) | 2.03 | 8.13 | 4 | – |

Second part, led by results:

| EC50 [1] [µM] | Compound | CC50 at 48 h [2] [µM] | selectivity ratio [3] | also measured |
| --- | --- | --- | --- | --- |
| 2.79 | CC1=NN(c2ccccc2F)C(=O)/C1=C/c1cn(CC(O)CNCCCN2CCOCC2)c2ccccc12 (racemic) | 34.2 | 12.3 | – |
| 21.9 | CC1=NN(c2ccccc2)C(=O)/C1=C/c1cn(CC(O)CN2CCOCC2)c2ccccc12 (racemic) | > 50 | > 2.29 | – |
| 2.08 | CC1=NN(c2cccc(C(F)(F)F)c2)C(=O)/C1=C/c1cn(CC(O)CNCCCN2CCOCC2)c2ccccc12 (racemic) | 17.8 | 8.57 | – |
| 7.12 | CC1=NN(c2ccc(F)cc2)C(=O)/C1=C/c1cn(C[C@@H](O)CNCCCN2CCOCC2)c2ccccc12 | 34.6 | 4.86 | – |
| 3.24 | CC1=NN(c2ccc(F)cc2)C(=O)/C1=C/c1cn(CC2CO2)c2ccccc12 (centres undefined) | > 50 | > 15.4 | – |
| 5.94 | CC1=NN(c2cccc(C(F)(F)F)c2)C(=O)/C1=C/c1cn(CC2CO2)c2ccccc12 (centres undefined) | 25.1 | 4.23 | – |
| 24.5 | CC1=NN(c2ccccc2)C(=O)/C1=C/c1c[nH]c2ccccc12 | > 50 | > 2.03 | – |
| 1.02 | CC1=NN(c2ccc(F)cc2)C(=O)/C1=C/c1cn(CC(O)CNCCCN2CCOCC2)c2ccccc12 (racemic) | 46.5 | 45.6 | inhibition [4]: Active; inhibition [5]: inactive; inhibition [6]: Active; inhibition [7]: Active |
| 7.86 | CC1=NN(c2ccc(C(F)(F)F)cc2)C(=O)/C1=C/c1cn(CC2CO2)c2ccccc12 (centres undefined) | 40.4 | 5.14 | – |
| > 50 | CCCCN(CCCC)CC(O)Cn1cc(/C=C2/C(=O)N(c3ccccc3)N=C2C)c2ccccc21 (racemic) | > 50 | – | – |
| > 50 | CCCCNCC(O)Cn1cc(/C=C2/C(=O)N(c3ccccc3)N=C2C)c2ccccc21 (racemic) | > 50 | – | – |
| 0.74 | CC1=NN(c2cccc(F)c2)C(=O)/C1=C/c1cn(C[C@H](O)CNCCCN2CCOCC2)c2ccccc12 | 31.1 | 42 | – |
| 4.63 | CC1=NN(c2ccc(C(F)(F)F)cc2)C(=O)/C1=C/c1cn(CC(O)CNCCCN2CCOCC2)c2ccccc12 (racemic) | 11.3 | 2.44 | – |
| 8.06 | CC1=NN(c2ccccc2)C(=O)/C1=C/c1cn(C[C@@H](O)CNCCCN2CCOCC2)c2ccccc12 | 21.5 | 2.67 | – |
| 21.5 | CC1=NN(c2ccccc2)C(=O)/C1=C/c1cn(CC2CC2)c2ccccc12 | > 50 | > 2.32 | – |
| 5.46 | CC1=NN(c2ccccc2)C(=O)/C1=C/c1cn(CC(O)CNCCN2CCOCC2)c2ccccc12 (racemic) | 42.4 | 7.76 | – |
| 1.25 | CC1=NN(c2ccccc2)C(=O)/C1=C/c1cn(C[C@H](O)CNCCCN2CCOCC2)c2ccccc12 | > 50 | > 40 | – |
| 17.4 | CC1=NN(c2ccccc2)C(=O)/C1=C/c1cn(Cc2ccccc2)c2ccccc12 | > 50 | > 2.88 | – |
